Test results published in ChEMBL document CHEMBL1123661, “Structural alterations that differentially affect the mutagenic and antitrichomonal activities of 5-nitroimidazoles” (J Med Chem, 1987).
Converted amounts (≈) assume the structure as drawn.

Key:
[1] = tested on: Salmonella typhimurium TA100; experiment: The Mutagenicity in Salmonella typhimurium TA100 relative to Ronidazole.
[2] = Safety index.; type: toxicity; conditions: read-out: Safety index
In short: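 Index derived as [(ED₅₀ of reference × mutagenicity of reference)]/(ED₅₀ × mutagenicity), using the antitrichomonal ED₅₀ and the TA100 mutagenicity (relative to reference) measured here.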

Tritrichomonas suis = experiment: In vitro anti-trichomonal activity against Trichomonas foetus-Ortho strain-2.; type: functional; conditions: read-out: ED50 (the source's name)
In short: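 Trichomonas foetus Ortho strain 2 was grown in Diamond's medium with gentamycin (24 μg/mL) and 10% calf serum. 2×10^6 trichomonads were added to 1.8 mL medium. Compound was given in water or Me₂SO (final ≤1%, with solvent controls) over a range bracketing the EC₅₀. Motile survivors were counted after 24 h at 37 °C. The value is the mean of two or three determinations.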

[3] = tested on: Salmonella typhimurium TA100; experiment: The Mutagenicity was determined in Salmonella typhimurium TA100 relative to compound 20; ND means not detectable

Row | EC50 (Tritrichomonas suis) [µg/mL] | SMILES | Mutagenicity [1] [%] | selectivity ratio [2] | Mutagenicity [3]
1 | 3.6 (≈ 24.8 µM) | Cn1cnc(F)c1[N+](=O)[O-] | 16 | 0.7 | –
2 | 0.75 (≈ 3.41 µM) | Cc1nc(Br)c([N+](=O)[O-])n1C | 8 | 0.65 | –
3 | 0.3 (≈ 2.13 µM) | Cc1ncc([N+](=O)[O-])n1C [DIMETRIDAZOLE] | 15 | 8.9 | –
4 | 1.35 (≈ 3.7 µM) | COc1cc(C(=O)OCCn2c([N+](=O)[O-])cnc2C)cc(OC)c1OC | 12 | 2.5 | –
5 | 11 (≈ 40.8 µM) | Cc1nc(CCOC(=O)C(C)(C)C)c([N+](=O)[O-])n1C | 2.6 | 1.4 | –
6 | 7.7 (≈ 29 µM) | Cn1c(-c2ccc(F)cc2)nc(CCO)c1[N+](=O)[O-] | 8 | 0.65 | –
7 | 2.8 (≈ 12.3 µM) | CC(=O)OCCc1nc(C)n(C)c1[N+](=O)[O-] | 1 | 14 | –
8 | 21.5 (≈ 116 µM) | Cc1nc(C)n(CCO)c1[N+](=O)[O-] | 0.3 | 6.2 | –
9 | 1.6 (≈ 10.2 µM) | Cn1c([N+](=O)[O-])cnc1CO | 16 | 1.6 | –
10 | 3.9 (≈ 7.37 µM) | CC(=O)Oc1cc(C(=O)OCCn2c([N+](=O)[O-])cnc2-c2ccc(F)cc2)cc(OC(C)=O)c1OC(C)=O | 17 | 0.6 | –
11 | 2.35 (≈ 5.4 µM) | CC(=O)Oc1cc(C(=O)OCc2ncc([N+](=O)[O-])n2C)cc(OC(C)=O)c1OC(C)=O | 26 | 0.6 | –
12 | 0.25 (≈ 1.13 µM) | Cn1c([N+](=O)[O-])cnc1-c1ccc(F)cc1 | 300 | 0.53 | –
13 | 1 (≈ 4.67 µM) | Cc1nc(COC(N)=O)n(C)c1[N+](=O)[O-] | 2 | 20 | –
14 | 2 (≈ 10.8 µM) | Cc1nc(CCO)c([N+](=O)[O-])n1C | 0.28 | 71 | –
15 | 10 (≈ 42.5 µM) | Cc1nc(-c2ccc(F)cc2)n(C)c1[N+](=O)[O-] | 15 | 0.27 | –
16 | 32 (≈ 206 µM) | Cc1nc(C)n(C)c1[N+](=O)[O-] | 0.4 | 3.1 | –
17 | – | Cn1c([N+](=O)[O-])cnc1CCO | 19 | – | –
18 | 20 (≈ 99.4 µM) | Cn1c(CO)nc(CCO)c1[N+](=O)[O-] | 1 | 2 | –
19 | 0.4 (≈ 2.34 µM) | Cc1ncc([N+](=O)[O-])n1CCO [METRONIDAZOLE] | – | – | –
20 | 6.6 (≈ 14.7 µM) | CC(=O)Oc1cc(C(=O)OCCn2c([N+](=O)[O-])cnc2C)cc(OC(C)=O)c1OC(C)=O | 0.23 | 26 | –
21 | – | Cc1nc(CCO)n(C)c1[N+](=O)[O-] | 0.8 | – | –
22 | 14.5 (≈ 91.1 µM) | Cc1nc(F)c([N+](=O)[O-])n1C | – | – | Not detectable
23 | 0.4 (≈ 2 µM) | Cn1c([N+](=O)[O-])cnc1COC(N)=O [RONIDAZOLE] | 100 | 1 | –
